Activity calls are given as the source filed them. The rule behind the calls is not given here.
Columns and labels:
[1] = test system: LNCaP; assay: Antiproliferative activity against human LNCAP cells after 48 hrs by SRB assay; assay type: functional, cell-based
[2] = Antiproliferative activity against human paclitaxel-resistant PC3-TxR cells after 48 hrs by SRB assay; assay type: functional, cell-based
[3] = test system: PC-3; assay: Resistance index, ratio of IC50 for human paclitaxel-resistant PC3-TxR cells to IC50 for human PC3 cells
[4] = Antiproliferative activity against human WM164 cells after 48 hrs by SRB assay; assay type: functional, cell-based; conditions: WM164, 48 h
[5] = test system: A-375; assay: Antiproliferative activity against human A375 cells after 48 hrs by SRB assay; assay type: functional, cell-based; conditions: A-375, 48 h
Method in brief: (§1)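 Run as part of a panel of two human metastatic melanoma lines (A375, WM164) and three human prostate cancer lines (LNCaP, PC-3, Du 145), following previously described methods. Colchicine served as the positive control.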

[6] = test system: PC-3; assay: Antiproliferative activity against human PC3 cells after 48 hrs by SRB assay; assay type: functional, cell-based; conditions: PC-3, 48 h
[7] = organism: Bos taurus; assay: Inhibition of bovine brain tubulin polymerization measured for every 1 min for 20 mins by spectrophotometer analysis
Method in brief: (§2)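 Bovine brain tubulin (>97% pure), 0.4 mg per assay, exposed to test compound at 5 or 10 μM in 5% DMSO vehicle, with a DMSO-only control and colchicine 5 μM as positive control. Polymerization followed by absorbance at 340 nm at 37 °C, read every minute for 20 min. Percent inhibition of polymerization taken at 20 min.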

[8] = organism: Bos taurus; assay: Inhibition of bovine brain tubulin polymerization at 10 uM measured for every 1 min for 20 mins by spectrophotometer analysis; method in brief: as §2
[9] = organism: Bos taurus; assay: Inhibition of bovine brain tubulin polymerization at 5 uM measured for every 1 min for 20 mins by spectrophotometer analysis; method in brief: as §2
[10] = test system: DU-145; assay: Antiproliferative activity against human DU145 cells after 48 hrs by SRB assay; assay type: functional, cell-based; conditions: DU-145, 48 h; method in brief: as §1
[11] = organism: Homo sapiens; conditions: 10 to 1000 nM

For `COc1cc(C(=O)c2c[nH]c(-c3coc4ccccc34)n2)cc(OC)c1OC`, the IC50 [1] was 14.1 nM, the IC50 [2] was 42.8 nM and the “Ratio IC50” value [3] was 1. It also gave an IC50 [4] of 73.6 nM, an IC50 [5] of 53.4 nM and an IC50 [6] of 33.3 nM. For the same compound, the inhibition [7] was “Dose-dependent effect”, the inhibition [8] was 60% and the inhibition [9] was 30%. For the same compound, the IC50 [10] was 45 nM.
With `COc1cc(C(=O)c2cn(C)c(-c3cn(C)c4ccccc34)n2)cc(OC)c1OC` the IC50 [1] was 35.9 nM, the IC50 [2] was 22.4 nM and the “Ratio IC50” value [3] was 1.1. The IC50 [4] was 24.2 nM, the IC50 [5] was 18.8 nM and the IC50 [6] was 20.8 nM. The inhibition [7] was “Dose-dependent effect”, the inhibition [8] was 80% and the inhibition [9] was 65%. The IC50 [10] was 76.5 nM.
In the case of `COc1cc(C(=O)c2c[nH]c(-c3cn(S(=O)(=O)c4ccccc4)c4ccccc34)n2)cc(OC)c1OC`, the IC50 [1] is reported as 107 nM, the IC50 [2] is reported as 27.6 nM and the “Ratio IC50” value [3] is reported as 0.9. For the same compound, the IC50 [4] was 166 nM, the IC50 [5] was 414 nM and the IC50 [6] was 33.3 nM. For the same compound, the inhibition [7] was “Dose-dependent effect”, the inhibition [8] was 85% and the inhibition [9] was 67%. It also gave an IC50 [10] of 189 nM.
With `COc1cc(C(=O)c2cnc(-c3c[nH]c4ccccc34)[nH]2)cc(OC)c1OC` [SABIZABULIN] the IC50 [1] was 2.8 nM, the inhibition [11] was “inactive” and the IC50 [2] was 3.7 nM. For the same compound, the “Ratio IC50” value [3] was 1, the IC50 [4] was 5.3 nM and the IC50 [5] was 3.2 nM. The IC50 [6] was 3.7 nM, the inhibition [7] was “Dose-dependent effect” and the inhibition [8] was “Active”. For the same compound, the inhibition [9] was 70% and the IC50 [10] was 3.9 nM.
`CC(=O)O[C@H]1C(=O)[C@@]2(C)[C@H]([C@H](OC(=O)c3ccccc3)[C@]3(O)C[C@H](OC(=O)[C@H](O)[C@@H](NC(=O)c4ccccc4)c4ccccc4)C(C)=C1C3(C)C)[C@]1(OC(C)=O)CO[C@@H]1C[C@@H]2O` [PACLITAXEL] showed an IC50 [2] of 188 nM and an IC50 [6] of 0.4 nM.
For `COc1cc(C(=O)c2c[nH]c(-c3csc4ccccc34)n2)cc(OC)c1OC`, the IC50 [1] was 29.1 nM, the IC50 [2] was 98.6 nM and the “Ratio IC50” value [3] was 0.9. For the same compound, the IC50 [4] was 45.7 nM, the IC50 [5] was 41 nM and the IC50 [6] was 20.8 nM. For the same compound, the inhibition [7] was “Dose-dependent effect”, the inhibition [8] was 30% and the inhibition [9] was “inactive”. The IC50 [10] was 51.2 nM.
With `COc1cc2c(c(OC)c1OC)-c1ccc(OC)c(=O)cc1[C@@H](NC(C)=O)CC2` [COLCHICINE] the IC50 [1] was 16.3 nM, the IC50 [4] was 29 nM and the IC50 [5] was 20.6 nM. The IC50 [6] was 11.5 nM and the IC50 [10] was 11.2 nM.

Source: ChEMBL document CHEMBL2163309, “Discovery of novel 2-aryl-4-benzoyl-imidazole (ABI-III) analogues targeting tubulin polymerization as antiproliferative agents” (J Med Chem, 2012)
